Measurements gathered from unrelated publications.
Lines come from different studies, so protocols differ.
Target: Ephrin type-A receptor 1 (EPHA1, Homo sapiens, UniProt P21709)
Sequence (P21709 26-976, as in one of the studies): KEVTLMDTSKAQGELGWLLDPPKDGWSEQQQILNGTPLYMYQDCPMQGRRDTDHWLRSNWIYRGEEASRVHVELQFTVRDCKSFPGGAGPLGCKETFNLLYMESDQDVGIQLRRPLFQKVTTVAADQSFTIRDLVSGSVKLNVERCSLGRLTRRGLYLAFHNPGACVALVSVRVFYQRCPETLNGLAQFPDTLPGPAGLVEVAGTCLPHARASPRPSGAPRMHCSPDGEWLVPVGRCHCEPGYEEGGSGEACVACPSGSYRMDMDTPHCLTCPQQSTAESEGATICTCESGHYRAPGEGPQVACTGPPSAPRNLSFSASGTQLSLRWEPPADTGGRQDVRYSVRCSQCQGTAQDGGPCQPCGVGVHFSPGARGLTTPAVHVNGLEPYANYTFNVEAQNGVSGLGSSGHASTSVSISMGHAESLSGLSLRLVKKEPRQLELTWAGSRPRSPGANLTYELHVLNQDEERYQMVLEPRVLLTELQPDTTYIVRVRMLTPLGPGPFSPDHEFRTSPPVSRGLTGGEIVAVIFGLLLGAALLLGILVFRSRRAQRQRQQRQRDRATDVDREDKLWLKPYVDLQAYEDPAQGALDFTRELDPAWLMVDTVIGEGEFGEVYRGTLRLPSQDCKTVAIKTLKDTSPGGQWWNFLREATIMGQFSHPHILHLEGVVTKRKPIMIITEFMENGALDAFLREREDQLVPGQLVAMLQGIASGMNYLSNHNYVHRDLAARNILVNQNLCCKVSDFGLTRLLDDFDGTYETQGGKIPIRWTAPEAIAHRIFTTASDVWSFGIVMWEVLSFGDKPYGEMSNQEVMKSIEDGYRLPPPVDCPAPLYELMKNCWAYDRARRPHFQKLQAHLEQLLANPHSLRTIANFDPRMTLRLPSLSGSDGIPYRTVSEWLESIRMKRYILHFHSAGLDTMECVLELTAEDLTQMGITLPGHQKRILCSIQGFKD

| Compound | read-out | action | technique | concentration | measurement | result |
| --- | --- | --- | --- | --- | --- | --- |
| Nc1c(C(=O)NCc2ccc(C(=O)NCCCC3CCCCC3)cc2)cnn1-c1ccccc1 | cell-free assay | – | competition with immobilised ligand | 0.1 µM | remaining binding | 100% |
| O=C1Nc2ccc(Cl)cc2C1=Cc1cc(Cl)c(O)c(Cl)c1 | cell-free assay | – | – | 0.5 µM | remaining signal | 88.9% |
| COc1ccc2c(c1)O[C@H](c1ccc(OC)c(OC)c1)C[C@@H]2NC(=O)C1(c2ccc3c(c2)OC(F)(F)O3)CC1 | cell-free assay | – | competition with immobilised ligand | 1 µM | remaining binding | 88% |
| CCCOc1ccc(OC)c(F)c1C(=O)c1ccc(C(=O)N[C@@H]2CNC[C@H]2NC(=O)c2ccc3[nH]ncc3c2)cc1 | enzyme activity | inhibitor | – | 10 µM | remaining activity | 85% |
| Cc1ccc(Nc2nccc(N(C)c3ccc4c(C)n(C)nc4c3)n2)cc1S(N)(=O)=O | enzyme activity | inhibitor | – | 0.3 µM | inhibition | 23% |
| COc1cc2ncnc(Nc3ccc(Oc4ccccc4)cc3C)c2cc1OC | enzyme activity | inhibitor | – | 1 µM | inhibition | 11% |
| COc1cc(Cl)c(C(=O)N[C@@H](CN[C@H]2CC[C@@H](N)CC2)Cc2ccc(C#N)cc2)cc1-c1ccc(CN[C@H](C)c2ccc(C)cc2)o1 | enzyme activity | inhibitor | – | 1 µM | remaining activity | 105% |
| COc1cccc2c(NCc3ccccc3)nc(-n3c(N)nc4ccccc43)nc12 | target engagement in cells | inhibitor | chemoproteomics | 20 mM | inhibition | -22.2% |
| N#CCCc1ccc2c(c1)-c1[nH]c3ccc([N+](=O)[O-])cc3c1CC(=O)N2 | cell-free assay | – | – | 0.5 µM | remaining signal | 91.7% |
| CCN(CC)c1ccc(C2=NNC(=O)CC2C)cc1[N+](=O)[O-] (stereo not drawn) | enzyme activity | inhibitor | – | 10 µM | remaining activity | 112% |
| Cc1cc(NC(=O)c2cccc3cc(-c4cccc5[nH]nc(N)c45)ccc23)ccc1F | enzyme activity | inhibitor | – | 0.1 µM | activity vs control | 102% |
| Cc1sc(C(=O)NC2COC2)cc1-n1cc(NC(=O)Nc2c(F)cccc2Cl)cn1 | enzyme activity | inhibitor | – | 10 µM | remaining activity | 88.5% |
| CN(C)C(=O)Cn1cc(-c2nc(C3(c4ccc(-c5cnc(N)nc5)cc4)CC3)no2)cn1 | cell-free assay | – | competition with immobilised ligand | 1 µM | remaining binding | 100% |
| Nc1ncnc2occ(-c3ccc(NC(=O)Nc4cc(C(F)(F)F)ccc4F)cc3)c12 | cell-free assay | – | – | 20 µM | remaining signal | 0.5% |
| O=C(Nc1cccnn1)N1CCC(=Cc2cccc(Oc3ccc(C(F)(F)F)cn3)c2)CC1 | cell-free assay | – | competition with immobilised ligand | 1 µM | remaining binding | 100% |
| CNC(=O)c1cc2c(Oc3ccc(NC(=O)C4(C(=O)Nc5ccc(F)cc5)CC4)cc3)ccnc2cc1OC | enzyme activity | inhibitor | radiometric | 1 µM | inhibition | 90% |
| CS(=O)(=O)N1CCCC(NC(=O)[C@H](CCC2CCCCC2)NC(=O)c2ccc(CNc3ncnc4c3nnn4-c3ccccc3)cc2)C1 (stereo partly drawn) | cell-free assay | – | competition with immobilised ligand | 0.1 µM | remaining binding | 95% |
| CNC(=O)c1cc(Oc2ccc(NC(=O)Nc3ccc(Cl)c(C(F)(F)F)c3)cc2)ccn1 | enzyme activity | inhibitor | – | 10 µM | inhibition | 94% |
